Screening data (PubChem)
A selection: hits, their analogues and other compounds. The true share with any hit is near 2.4%.
Neddylation inh: cullin neddylation inhibition; TR-FRET cullin neddylation, biochemical; inhibition, % at 25 µM; 360,000 tested, 0.58% active; in the data active = inhibition above about 36%
Rpn11 block: inhibitors of human proteasome Rpn11 | 360,000 tested, 0.59% active | human 26S proteasome, Ub4-pepOG fluorescence polarization; 20S core pre-blocked with epoxomicin | inhibition, % at 20 µM | O00487;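 active = inhibition at 20 µM, scaled to each plate's controls, above about 33%, limit read from the data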
Rin1 Abl inh: inhibitors of human Rin1-Abl protein interaction | P00519+Q13671 | TR-FRET Rin1/Abl binding, biochemical | inhibition, % at 7.35 µM | 360,000 tested, 0.4% active | AID 588664; in the data active = inhibition above about 5%, passing the limit was not always enough
HNF4A DNA FP: change in binding of human HNF4 alpha to DNA | activity change, % at 10 µM | 360,000 tested, 0.3% active | P41235 | HNF4a-FITC DNA binding, fluorescence polarization, 1 h; in the data active = activity change above about 30%, passing the limit was not always enough
CSN deneddyl inh: inhibitors of human CSN-mediated cullin deneddylation; Purified CSN, SCF-Nedd8-OG deneddylation, fluorescence polarization; inhibition, % at 12.5 µM; 360,000 tested, 0.38% active; AID 651999;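 active = pattern-corrected inhibition above about 35%, with an unprinted fluorescence ratio check between 0.5 and 1.5, limit read from the data, passing the limit was not always enough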;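 note: 0% = enzyme with substrate and 100% = substrate without enzyme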
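Test system: Human Csn5 produced in HEK293T cells | Compound: 12.5 µM single point | Times: 90 min, room temperature | Signal: Fluorescence polarization readout | Read-out basis: % inhibition of substrate cleavage by Csn5 | Controls: no-enzyme wells high, enzyme-with-substrate wells low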
TPT1 inhibitor: inhibitors of Candida albicans tRNA 2'-phosphotransferase TPT1. recombinant caTPT1, FP RNA substrate dephosphorylation. inhibition, % at 5 µM. 300,000 tested, 0.81% active;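 active = inhibition above the mean of all tested compounds plus 3 SD, set per screening campaign, cut at about 24% in these data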;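 note: plate controls were DMSO alone for no effect and ferristatin control at 100 nM for full effect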
TPT1 inh confirm: confirmation of Candida albicans TPT1 inhibitors; shares compounds with TPT1 inhibitor; AID 2149; 2,400 tested, 74% active; recombinant caTPT1, fluorescence polarization, RNase T1 coupled; inhibition, % at 5 µM;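 active = inhibition above the primary screen limit, the mean inhibition of all tested compounds plus 3 SD, cut at about 25% in these data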
RNase T1 counter: RNase T1 inhibition in TPT1 counter-screen; RNase T1 cleavage, fluorescence polarization, 1536-well; AID 2153; shares compounds with TPT1 inhibitor; inhibition, % at 5 µM; 2,400 tested, 83% active;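 active = inhibition above the solvent-only control well mean plus 3 SD, limit set per screening run, cut at about 23% in these data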;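 note: plate controls were DMSO wells with enzyme for no effect and wells without RNase T1 for full effect; inhibitors block cleavage so intact labeled substrate keeps polarization high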
* marks the source's active call; other numbers are inactive results.

What do the screens show for `Cc1ccc2nc(N/N=C\c3ccc([N+](=O)[O-])o3)nc(-c3ccccc3)c2c1`?
Neddylation inh: -24.2; Rpn11 block: 34.2; Rin1 Abl inh: -4.6; HNF4A DNA FP: 18.3; CSN deneddyl inh: 0.0; TPT1 inhibitor: 52.3*; TPT1 inh confirm: 49.5*; RNase T1 counter: 44.1*

Results for Cc1noc(/C=C/Nc2ccc(F)cc2F)c1[N+](=O)[O-] ?
Neddylation inh: -24.8; Rpn11 block: -21.3; Rin1 Abl inh: 1.5; HNF4A DNA FP: 0.2; CSN deneddyl inh: -10.0; TPT1 inhibitor: 4.2

What do the screens show for `CC(=O)C[C@@H](O)CC(=O)[C@H]1OC(=O)[C@H](C)CCCCc2ccccc21`?
Neddylation inh: 6.8; Rpn11 block: -4.4; Rin1 Abl inh: 2.4; HNF4A DNA FP: -2.1; CSN deneddyl inh: -3.4

Results for CN(CCC#N)c1ccc(/C=C(\C#N)c2ccccn2)cc1 ?
Neddylation inh: -13.1; Rpn11 block: 12.1; Rin1 Abl inh: -6.7; HNF4A DNA FP: 1.1; CSN deneddyl inh: -12.9; TPT1 inhibitor: 24.7*; TPT1 inh confirm: -66.5; RNase T1 counter: -51.7

Results for COc1ccccc1/C=C/C1=NC(=C\C=C/c2ccccc2)/C(=O)O1 ?
Neddylation inh: 1.1; Rpn11 block: 30.2; Rin1 Abl inh: 9.0; HNF4A DNA FP: -5.8; CSN deneddyl inh: 13.6; TPT1 inhibitor: 73.5*; TPT1 inh confirm: 119.1*; RNase T1 counter: 122.4*

How did Cc1ccc(NC(=O)c2ccccc2NS(=O)(=O)c2ccc(F)cc2)cc1S(=O)(=O)N1CCCCC1 do in these assays?
Rpn11 block: 7.6; Rin1 Abl inh: -3.4; HNF4A DNA FP: -0.9; CSN deneddyl inh: -3.5; TPT1 inhibitor: -5.5

What do the screens show for `COc1ccc(N/C=C\C(=O)c2ccc3c(c2)OCO3)cc1`?
Neddylation inh: 31.1; Rpn11 block: 3.8; Rin1 Abl inh: 0.4; HNF4A DNA FP: 10.4; CSN deneddyl inh: -1.3; TPT1 inhibitor: 2.9

How did COC(=O)c1cc(NC(=O)c2cccc(Cl)c2)c(=O)oc1/C=C/Nc1cc(C)cc(C)c1 do in these assays?
TPT1 inhibitor: 194.0*; TPT1 inh confirm: 166.3*; RNase T1 counter: 155.4*

What do the screens show for `Cc1noc(C)c1NC(=O)N(C)C[C@H]1Oc2ccc(NS(=O)(=O)c3cn(C)cn3)cc2C(=O)N([C@H](C)CO)C[C@@H]1C`?
Neddylation inh: -4.9; Rpn11 block: -2.1; Rin1 Abl inh: 2.4; HNF4A DNA FP: 1.0; CSN deneddyl inh: 2.2

Results for Oc1cccc(Nc2nc(O)c(/C=C3\C=Nc4ccccc43)s2)c1 ?
Neddylation inh: -17.7; Rin1 Abl inh: 1.6; HNF4A DNA FP: 149.6; CSN deneddyl inh: 117.6; TPT1 inhibitor: 77.2*; TPT1 inh confirm: 129.6*; RNase T1 counter: 129.7*

How did COc1ccc(/C=N/NC(=O)c2ccc(O)cc2)cc1CN1CCCc2ccccc21 do in these assays?
Neddylation inh: 13.8; Rpn11 block: 7.2; Rin1 Abl inh: -1.5; HNF4A DNA FP: 4.6; CSN deneddyl inh: -2.4; TPT1 inhibitor: 31.3*; TPT1 inh confirm: 39.9*; RNase T1 counter: 54.2*

What do the screens show for `O=C(NNS(=O)(=O)c1ccccc1)c1ccc(S(=O)(=O)N2CCCCC2)cc1`?
Neddylation inh: 3.4; Rpn11 block: -6.4; Rin1 Abl inh: 0.0; HNF4A DNA FP: -0.5; CSN deneddyl inh: -4.7; TPT1 inhibitor: 40.2*; TPT1 inh confirm: 1.4; RNase T1 counter: 1.9

How did COc1ccccc1C1C([N+](=O)[O-])=CC([N+](=O)[O-])=CN1C (configuration not stated) do in these assays?
Neddylation inh: -24.8; Rpn11 block: 5.3; Rin1 Abl inh: -3.4; HNF4A DNA FP: -1.2; CSN deneddyl inh: 2.5; TPT1 inhibitor: 42.2*; TPT1 inh confirm: 51.5*; RNase T1 counter: 60.8*

How did CSC1=NSC2=NC(=O)/C(=C/c3coc4ccc(O)cc4c3=O)C(=N)N12 do in these assays?
Neddylation inh: -16.1; Rin1 Abl inh: -3.7; HNF4A DNA FP: 102.6; CSN deneddyl inh: 125.5; TPT1 inhibitor: 69.7*; TPT1 inh confirm: 116.5*; RNase T1 counter: 112.7*

Results for CCOC(=O)c1sc(/N=C/c2c(C)[nH]n(-c3ccccc3)c2=O)c(C#N)c1C ?
TPT1 inhibitor: 29.9*; TPT1 inh confirm: 120.3*; RNase T1 counter: 123.5*

How did N=C1/C(=C\c2coc3ccccc3c2=O)C(=O)N=C2SC=CN12 do in these assays?
Neddylation inh: -65.3; Rin1 Abl inh: -2.9; HNF4A DNA FP: 8.9; CSN deneddyl inh: -53.4; TPT1 inhibitor: 40.1*; TPT1 inh confirm: 33.5*; RNase T1 counter: 46.7*

Results for CCOc1ccc2[nH]c(=O)c(CN(CC3COCCO3)C(=O)c3ccc(C)cc3)cc2c1 (configuration not stated) ?
Neddylation inh: 36.0; Rpn11 block: -0.4; Rin1 Abl inh: 1.0; HNF4A DNA FP: -3.6; CSN deneddyl inh: -2.8; TPT1 inhibitor: 0.1

What do the screens show for `COc1cc(OC)cc(C(=O)NC(=S)N2CCCCCC2)c1`?
Neddylation inh: 15.5; Rpn11 block: -0.7; Rin1 Abl inh: 5.2; HNF4A DNA FP: 1.5; CSN deneddyl inh: 0.3; TPT1 inhibitor: 43.3*; TPT1 inh confirm: 1.8; RNase T1 counter: 4.2

What do the screens show for `Cc1cc(C(=O)Nc2ccon2)ccc1[N+](=O)[O-]`?
Neddylation inh: -21.0; Rpn11 block: -6.1; Rin1 Abl inh: -3.1; HNF4A DNA FP: 0.0; CSN deneddyl inh: -0.3; TPT1 inhibitor: -4.8

What do the screens show for `CCOc1ccc(-n2ccc(=O)c(C(=O)O)n2)cc1`?
Neddylation inh: 27.6; Rpn11 block: -1.8; Rin1 Abl inh: 1.7; HNF4A DNA FP: -0.8; CSN deneddyl inh: 1.3; TPT1 inhibitor: 1.0

What do the screens show for `COc1coc(/C=C/C(=O)O)cc1=O`?
Neddylation inh: 1.4; Rpn11 block: -4.8; Rin1 Abl inh: -1.0; HNF4A DNA FP: -1.2; CSN deneddyl inh: -4.4; TPT1 inhibitor: -2.3

Results for O=C(c1ccco1)N1CCN(Cc2cc(=O)c(OCc3ccc(F)cc3)co2)CC1 ?
Neddylation inh: 9.8; Rpn11 block: 1.1; Rin1 Abl inh: 2.5; HNF4A DNA FP: 3.0; CSN deneddyl inh: 19.2; TPT1 inhibitor: -0.9

What do the screens show for `Cc1c(NC(=O)CSc2nc3ccccc3c(=O)n2C(C)C)c(=O)n(-c2ccccc2)n1C`?
Neddylation inh: 6.9; Rpn11 block: -3.6; Rin1 Abl inh: 2.5; HNF4A DNA FP: -4.0; CSN deneddyl inh: -0.3

What do the screens show for `COCCNC(=O)C1CCCN(C(=O)c2ccc(C(F)(F)F)nc2C)CC1` (configuration not stated)?
Neddylation inh: 8.8; Rpn11 block: -0.2; Rin1 Abl inh: -2.8; HNF4A DNA FP: 0.4; CSN deneddyl inh: 3.2

What do the screens show for `N#C/C(=C/c1ccc(N2CCCCCC2)o1)c1cccc(F)c1`?
Neddylation inh: -22.4; Rin1 Abl inh: 0.6; HNF4A DNA FP: 97.5; CSN deneddyl inh: 12.8; TPT1 inhibitor: 160.3*; TPT1 inh confirm: 176.7*; RNase T1 counter: 163.5*
